From PubChem
CHO parental Ca = counter-screen: ATP calcium response change in parental CHO cells; parental CHO-K1, ATP-induced calcium, Fluo-8 fluorescence; inhibition, % at 5.6 µM; hit rate 0.63% among 330,000; AID 463079;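 active = inhibition above that plate's mean sample inhibition plus 3 SD, cut at about 26% in these data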;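 note: 0% = ATP-challenged DMSO wells and 100% = DMSO wells without ATP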
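Assay system: untransfected parental CHO cell line. Also added: ATP agonist challenge. Dosing: one dose, 5.6 µM nominal. Measured by: Fluo-8 fluorescence. Read-out: % inhibition. Benchmarks: ATP wells versus no-ATP DMSO wells. Repeats: no replicates.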
OX1R antag-1 = OX1R (human) antagonism. O43613. OX1R-expressing cells, FRET antagonist read-out. inhibition, % at 6.6 µM. hit rate 1.8% among 330,000. AID 485270; in the data active = inhibition mostly above about 38%, no sharp cut-off; inactive = mostly below about 40%;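 note: 0% = agonist challenge alone and 100% = reference antagonist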
GPR7 antagonist = blocks human GPR7 receptor signaling. P48145. GPR7-expressing cells, fluorescence antagonist assay. inhibition, % at 4.4 µM. hit rate 1.1% among 290,000; in the data active = inhibition above about 16%, passing the limit was not always enough;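 note: cells stimulated with the agonist NPW; 0% = agonist with vehicle and 100% = vehicle without agonist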
OX1R antag-2 = blocks the human orexin 1 receptor; O43613; CHO/OX1R cells, Fluo-8 calcium fluorescence, orexin A; inhibition, % at 5 µM; hit rate 0.43% among 330,000;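 active = inhibition above its plate's threshold, mean inhibition of all tested compounds on the plate plus 3 SD, cut at about 37% in these data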;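 note: 0% = orexin A challenge wells and 100% = SB-334867-A antagonist wells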
TAAR1 antag = human TAAR1 antagonism; Q96RJ0; CHO RD-HGA16 TAAR1, Fluo-8 calcium fluorescence, antagonist; inhibition, % at 3 µM; hit rate 1.5% among 360,000; AID 624466;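 active = inhibition above a per-plate cutoff, the mean inhibition of test compounds on that plate plus 3 SD, cut at about 49% in these data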;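 note: 0% = DMSO plus EC80 beta-PEA response and 100% = DMSO alone without agonist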
Target sequence (Q96RJ0 whole entry, looked up): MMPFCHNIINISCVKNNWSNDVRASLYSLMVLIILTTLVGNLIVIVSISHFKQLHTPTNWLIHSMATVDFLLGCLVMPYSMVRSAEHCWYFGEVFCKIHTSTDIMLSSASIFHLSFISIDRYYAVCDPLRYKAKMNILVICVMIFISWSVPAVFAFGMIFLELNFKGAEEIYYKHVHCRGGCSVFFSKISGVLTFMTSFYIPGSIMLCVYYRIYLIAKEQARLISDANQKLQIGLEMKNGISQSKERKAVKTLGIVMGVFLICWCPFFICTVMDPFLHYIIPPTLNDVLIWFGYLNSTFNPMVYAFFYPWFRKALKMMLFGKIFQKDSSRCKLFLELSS
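Assay system: CHO-derived RD-HGA16 cells stably expressing human TAAR1 plus Gα16. Timing: 140 s kinetic read after compound, 140 s after agonist. Technique: kinetic Fluo-8 calcium fluorescence measurement. Measure: % inhibition of agonist calcium response.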
TAAR1 ag = agonists of human TAAR1 | Q96RJ0 | CHO RD-HGA16 TAAR1, Fluo-8 calcium fluorescence; vehicle wells 0%, saturating PEA agonist 100% | activation, % at 3 µM | hit rate 0.99% among 360,000 | AID 624467;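 active = activation above the mean activation of all test compounds in the run plus 3 SD, cut at about 38% in these data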
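System: CHO RD-HGA16 cells carrying human TAAR1 plus Gα16; Incubation: 17-24 h seeding, 75 min 37 °C dye, 30 min RT; Measured by: Fluo-8 fluorescence, 5 s baseline then 140 s kinetic read; Control set: DMSO and PEA EC100; Replication: single well for each compound.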
* hit, by the source's call; · = no result given. Rows were chosen to be rich in hits. Some 4.6% of all compounds tested hit in one or more screens of this group.

SMILES | CHO parental Ca | OX1R antag-1 | GPR7 antagonist | OX1R antag-2 | TAAR1 antag | TAAR1 ag
CSCCC(c1nc2ccccc2[nH]1)n1c(/C=C/c2ccc(Cl)cc2)nc2ccccc21 (stereo unspecified) | · | · | · | · | -4 | 18
COC(=O)c1ccc2c(=O)[nH]c(COC(=O)CCC(=O)c3ccc(Cl)cc3)nc2c1 | -24 | 15 | · | -21 | -26 | 2
C=CCN(C(=O)c1cccc(C(F)(F)F)c1)C1(C(=O)Nc2ccccc2)CCN(C(C)C)CC1 | -23 | 10 | 18* | -38 | 11 | 11
COc1cc(C(=O)NC2CC2)cc(OC)c1OC | · | · | · | · | -39 | 0
O=C(Cc1cccc(NC(=O)C2CCN(S(=O)(=O)c3cccc([N+](=O)[O-])c3)CC2)c1)Nc1cccc(C(=O)N2CCCCC2)c1 | · | · | · | · | -1 | 1
Cc1ncc(CO)c(CNc2ccc(Oc3ccccc3)cc2)c1O | · | · | -10 | · | 0 | 1
O=C(c1ccccn1)N(Cc1cccs1)C1(C(=O)NC2CCCCC2)CCCCC1 | -19 | 5 | 3 | -18 | -39 | 1
Cc1c(C(=O)OCC(=O)N(C)Cc2ccc(Cl)cc2)oc2ccccc12 | -34 | 53* | · | 27 | -9 | 1
Cc1c(Cl)c([N+](=O)[O-])nn1CCCC(=O)N1CCN(c2ccccc2)CC1 | -17 | 10 | -1 | -19 | 8 | 2
C/C(=N\NC(=O)c1cc2ccccc2cc1O)c1ccccn1 | 17 | 4 | -6 | 1 | -2 | 5
O=C(CS(=O)(=O)c1ccccc1)c1ccc2c(c1)OCCO2 | 1 | 44 | 18* | 0 | -4 | 3
NC(=O)c1csc(CCNC(=O)c2ccccc2)n1 | · | · | · | · | -1 | 1
C/C(=N\Nc1ccc(S(N)(=O)=O)cc1[N+](=O)[O-])c1ccco1 | 16 | 41* | -11 | 8 | 3 | -3
O=C(CCCC(=O)c1ccccc1)NCCc1ccccc1F | -22 | 11 | -6 | -19 | 73* | 40*
CCCCNC(=S)Nc1ccc([N+](=O)[O-])cc1 | 23 | 38 | 23* | 18 | 2 | 5
COc1cc(-c2cc(NC(C)=O)c3ncc(-c4ccc(C(C)=O)cc4)n3c2)cc(OC)c1OC | · | · | · | · | 48 | 10
Cc1cc2c(cc1C)C(=O)C(Br)=C(N)C2=O | · | · | · | · | -32 | 1
COc1c(OC)c(O)c2c(=O)c(O)c(-c3ccccc3)oc2c1OC | -30 | 57* | 0 | 8 | 0 | 7
NC(=O)c1ccsc1NC(=O)COC(=O)/C=C/c1ccc([N+](=O)[O-])cc1 | -5 | 9 | 3 | -4 | 36 | 8
Cc1ccc(-n2c(N)c(C(=O)Nc3c(C)n(C)n(-c4ccccc4)c3=O)c3nc4ccccc4nc32)cc1C | 38* | 16 | 20 | 37 | · | ·
Cc1cc(-c2nnn(CCCOC(C)(C)C)c2C)ccc1-c1cn(CCCOC(C)(C)C)nn1 | · | · | · | · | -12 | 3
O=C(CCN1CCN(Cc2ccccc2)CC1)Nc1ccc(OCc2ccccc2)cc1 | 36* | 16 | 11 | 13 | -8 | 19
Clc1ccc2[nH]c3c(N4CCC5(CC4)OCCO5)ncnc3c2c1 | 31 | 82* | 10 | 24 | · | ·
CCCCCCC[C@@H](C/C=C/CCC(=O)N(C)C/C(=C/Cl)C/C(=C\C(=O)N1CC(OC)=CC1=O)OC)OC | 34 | 42* | · | 57* | 7 | -1
Cc1ccc(C(O)(c2ccccc2)c2ccccc2C(C)N(C)C)c(C)c1 (stereo unspecified) | -22 | 2 | 17 | -27 | -9 | 41*
SMILES | CHO parental Ca | OX1R antag-1 | GPR7 antagonist | OX1R antag-2 | TAAR1 antag | TAAR1 ag
O=C(Nc1ccnn1C1CCN(C(=O)c2cnsn2)CC1)c1cccc(F)c1 | -14 | 9 | -13 | -7 | -17 | 4
Cc1ccc(NC(=O)Cn2c(C)cc(C)c(C#N)c2=O)c(Cl)c1 | -10 | 17 | -3 | -19 | 4 | 11
CC1CCN(C(=O)COC(=O)c2cc3ccccc3oc2=O)CC1 | -11 | 42* | · | -5 | -14 | 4
Cc1csc(=O)n1CCC(=O)OCC(=O)Nc1cc(Cl)ccc1[N+](=O)[O-] | -8 | 53* | · | -18 | -16 | 4
O=C(Nc1ccc(-c2nc3ccccc3o2)cc1)C1CCCO1 (stereo unspecified) | -1 | 22 | -6 | -17 | 5 | 4
CCn1cc([N+](=O)[O-])c(C(=O)N2N=C(c3ccc(O)c(OC)c3)CC2c2ccccc2O)n1 (stereo unspecified) | -23 | 14 | -10 | -16 | 28 | 12
Cc1ccc(-n2c(C)cc(C(=O)CSc3nncs3)c2C)cc1 | 24 | 57* | -2 | 92* | 43 | 5
